Reference: publication PMC4297623 (Nature, 2011)
Like-named read-outs stand apart in the source and are kept apart here. One block for each compound: values may come before it.

Columns and labels:
EBI2 [1] = biological target: T1, EBI2 (Homo sapiens, UniProt P32249); assay type: cell-based
[2] = tested on: Parental cells lacking the EBI2 receptor; assay: Calcium mobilization in parental cell line lacking EBI2; assay type: cell-based; conditions: parental cell line without EBI2
31 different GPCRs = assay: Panel of GPCR assays; assay type: cell-based
[3] = tested on: bone marrow-derived dendritic cells; assay: Transwell migration of bone marrow-derived dendritic cells; assay type: cell-based, mice; conditions: transwell assay
Summary of the method: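 Dendritic cells derived from the bone marrow of wild-type and Ebi2(−/−) mice, tested side by side for transwell migration toward oxysterol test compounds. Samples run in quadruplicate.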

EBI2 [4] = biological target: T1, EBI2; assay: Calcium mobilization; assay type: cell-based
[5] = tested on: 8 different nuclear hormone receptors including LXR; assay: Panel of reporter gene assays against nuclear hormone receptors; assay type: cell-based; conditions: 8 nuclear hormone receptors including LXR
RS11846 cells = assay: Transwell migration of RS11846 cells; assay type: cell-based; conditions: transwell assay
[6] = tested on: EBV-infected human B cell line; assay: Transwell migration of EBV-infected B cells; assay type: cell-based; conditions: transwell assay; bell shaped activity curve
Summary of the method: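 Transwell chemotaxis of an EBV-infected human B cell line toward oxysterol test compounds in the lower chamber. Samples run in duplicate.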

[7] = tested on: EBI2 expressing cell line (M12); assay: Migration bioassay with EBI2 expressing reporter cell line; assay type: cell-based; conditions: attraction of EBI2 expressing cell line (Fig. S8c)
Summary of the method: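 Chemoattraction bioassay: M12 reporter cells, with or without EBI2, exposed to the oxysterol ligand; read-out is migration of cells toward it. The same assay was also run on spleen and lymph node tissue extracts from wild-type and Ch25h-deficient mice.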

EBI2 [8] = biological target: T1, EBI2; assay: GTPγ35S binding functional assay; assay type: biochemical
EBI2 [9] = biological target: T1, EBI2; assay: Radioligand binding to membranes from EBI2 expressing CHO cells
[10] = tested on: Membranes from parental cells lacking EBI2 receptor; assay: Radioligand binding to membranes from parental cells lacking EBI2; conditions: data not shown
[11] = read-out: GTPγ^35S Binding EC50, n = 3-4, ± standard deviation
[12] = read-out: [^3H]-7α, 25-OHC Binding IC50, displacement of 10 nM 3H-7α, 25-OHC from membranes of EBI2 expressing CHO cells, n = 3-4, ± standard deviation
[13] = read-out: Ca^2+ Fluorescence EC50, FLIPR, CHO cells stably expressing EBI2, n = 3-4, ± standard deviation

T1 sequence (P32249 whole entry): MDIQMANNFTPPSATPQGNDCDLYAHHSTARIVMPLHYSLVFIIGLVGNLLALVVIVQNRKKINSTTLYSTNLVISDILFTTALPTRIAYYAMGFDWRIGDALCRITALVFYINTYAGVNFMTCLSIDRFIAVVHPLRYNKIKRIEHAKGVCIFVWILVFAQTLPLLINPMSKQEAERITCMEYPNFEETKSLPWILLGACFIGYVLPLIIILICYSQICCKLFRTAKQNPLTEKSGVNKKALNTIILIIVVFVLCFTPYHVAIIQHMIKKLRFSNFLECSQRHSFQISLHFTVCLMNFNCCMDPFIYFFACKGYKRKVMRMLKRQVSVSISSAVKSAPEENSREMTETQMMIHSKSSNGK

activation of EBI2 (EBI2 [1]; initial test of candidates (Fig. S3)): did not activate EBI2
Compound: CO[C@H]1C=C2C[C@@H](O)CC[C@]2(C)[C@H]2CC[C@]3(C)[C@@H]([C@H](C)CCCC(C)C)CC[C@H]3[C@H]12 [7-methoxy derivate of 7β-OHC]

Compound: C[C@H](CCCC(C)(C)O)[C@H]1CC[C@H]2[C@@H]3[C@H](O)C=C4C[C@@H](O)CC[C@]4(C)[C@H]3CC[C@]12C [7α, 25-OHC, 5-cholesten-3β, 7α, 25-triol]
calcium response of parental cells lacking EBI2 [2]: did not respond
interaction with other GPCRs (31 different GPCRs): In none of these assays did we see a significant interaction
migration of BMDC from wild type and Ebi2(−/−) animals [3]: only wild type cells migrate
EC50 (EBI2 [4]): 2 ± 2 nM
interaction with nuclear hormone receptors [5]: In none of these assays did we see a significant interaction
chemoattraction of RS11846 cells (RS11846 cells; bell shaped activity curve): can potently attract
chemoattraction of EBV-infected B cells [6]: can potently attract
sensitivity of bioassay [7]: subnanomolar sensitivity

EC50 (EBI2 [8]; [11]): 5 ± 2 nM
IC50 (EBI2 [9]; [12]): 362 ± 32 nM
EC50 (EBI2 [4]; [13]): 5 ± 4 nM
Compound: C[C@@H](CO)CCC[C@@H](C)[C@H]1CC[C@H]2[C@@H]3[C@H](O)C=C4C[C@@H](O)CC[C@]4(C)[C@H]3CC[C@]12C [7α, 27-OHC]
interaction with other GPCRs (31 different GPCRs): In none of these assays did we see a significant interaction
interaction with nuclear hormone receptors [5]: In none of these assays did we see a significant interaction

Compound: C[C@H](CCCC(C)(C)O)[C@H]1CC[C@H]2[C@@H]3[C@@H](O)C=C4C[C@@H](O)CC[C@]4(C)[C@H]3CC[C@]12C [7β, 25-OHC, cholest-5-ene-3β, 7β, 25-triol]
EC50 (EBI2 [1]): ~50 nM

EC50 (EBI2 [8]; [11]): 125 ± 66 nM
IC50 (EBI2 [9]; [12]): > 10000 nM
EC50 (EBI2 [4]; [13]): 310 ± 261 nM
Compound: C[C@@H](CO)CCC[C@@H](C)[C@H]1CC[C@H]2[C@@H]3[C@@H](O)C=C4C[C@@H](O)CC[C@]4(C)[C@H]3CC[C@]12C [7β, 27-OHC]

EC50 (EBI2 [8]; [11]): 727 ± 232 nM
IC50 (EBI2 [9]; [12]): > 10000 nM
EC50 (EBI2 [4]; [13]): 3030 ± 2640 nM
Compound: C[C@H](CCCC(C)(C)O)[C@H]1CC[C@H]2[C@@H]3CC=C4C[C@@H](O)CC[C@]4(C)[C@H]3CC[C@]12C [25-OHC]

Compound: [3H]C1(O)C=C2CC(O)CCC2(C)C2CCC3(C)C(C(C)CCCC(C)(C)O)CCC3C21 (stereo not drawn) [[^3H]-7α, 25-OHC]
binding of radioligand to membranes from parental cells [10]: did not bind

specific binding of radioligand to EBI2 membranes (EBI2 [9]; EBI2 membranes): no specific binding
Compound: [3H]C1(O)C=C2CC(O)CCC2(C)C2CCC3(C)C(C(C)CCCC(C)(C)O)CCC3C21 (stereo not drawn) [[^3H]-7β, 25-OHC]

EC50 (EBI2 [8]): > 10000 nM
IC50 (EBI2 [9]): > 10000 nM
EC50 (EBI2 [4]): > 10000 nM
Compound: CC(C)CCC[C@@H](C)[C@H]1CC[C@H]2[C@@H]3CC=C4C[C@@H](O)CC[C@]4(C)[C@H]3CC[C@]12C [cholesterol]

Compound: pertussis toxin
effect on oxysterol-mediated attraction of RS11846 cells (RS11846 cells; presence of pertussis toxin): could be blocked
